Sampled rows, rich in hits. Any-hit rate of the full collection: about 2.1%.
Runt-SMMHC FRET = Runt domain-CBFb-SMMHC interaction inhibition; Q01196+Q13951; Cerulean-Runt/Venus-CBFb-SMMHC FRET ratio 530/480, 1 h; inhibition, % at 20 µM; 220,000 tested, 0.74% active; AID 1434;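 active = mean inhibition across duplicate retests at 20 µM reaching about 50%, limit read from the data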;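 note: 0% = DMSO wells and 100% = wells with excess untagged CBFb-SMMHC; inhibitors lower the FRET ratio by blocking Runt binding to CBFb-SMMHC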
zVAD death inh = L929 zVAD cell death inhibition. viability rescue, % at 10 µM. L929 zVAD necroptosis rescue, ATP luminescence, 24 h; with zVAD 60 µM. 220,000 tested, 0.38% active;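 active = activation, scaled between plate controls, above about 75%, limit read from the data; inactive = activation under that limit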;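 note: 0% = zVAD with DMSO and 100% = DMSO alone without zVAD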
Hck-Nef inh = blocks Nef-activated human Hck kinase. P08631. Recombinant Hck-YEEI plus Nef, Z-Lyte FRET kinase assay. inhibition, % at 20 µM. 220,000 tested, 0.68% active. AID 463187;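 active = Hck-Nef kinase inhibition above about 50%, limit read from the data; inactive = inhibition below that limit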;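 note: 0% = DMSO with Hck plus Nef and 100% = Hck alone without Nef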
Target sequence (P08631 whole entry, looked up): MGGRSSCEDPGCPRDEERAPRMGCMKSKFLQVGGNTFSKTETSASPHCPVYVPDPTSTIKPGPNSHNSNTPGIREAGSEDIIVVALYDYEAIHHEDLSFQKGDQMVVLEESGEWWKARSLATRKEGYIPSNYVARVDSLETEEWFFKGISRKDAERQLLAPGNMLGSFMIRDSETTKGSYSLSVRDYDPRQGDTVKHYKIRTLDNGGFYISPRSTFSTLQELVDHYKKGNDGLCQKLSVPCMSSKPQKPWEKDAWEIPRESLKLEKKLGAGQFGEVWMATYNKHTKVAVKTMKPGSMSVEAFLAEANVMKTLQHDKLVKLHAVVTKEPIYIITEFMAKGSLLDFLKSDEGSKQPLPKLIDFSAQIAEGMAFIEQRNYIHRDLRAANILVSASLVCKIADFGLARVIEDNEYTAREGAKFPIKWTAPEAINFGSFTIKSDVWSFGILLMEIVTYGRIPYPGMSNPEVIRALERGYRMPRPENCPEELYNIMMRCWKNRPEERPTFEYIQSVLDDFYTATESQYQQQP
RanGTP-Impb inh = inhibitors of RanGTP-importin-beta interaction, primary screen, biochemical, FRET, CFP-Ran, YFP-importin-beta, homogeneous | AID 2216 | cell-free CFP-Ran/YFP-importin-beta FRET ratio | 300,000 tested, 1.1% active | inhibition, % (test concentration not listed);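 active = more than half of the replicate wells show a fall in the fluorescence ratio signal beyond about 16%, limit read from the data, passing the limit was not always enough; inconclusive = exactly half of the replicate wells pass the set limit; inactive = fewer than half of replicates pass the limit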;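 note: 0% = DMSO wells and 100% = Ran loaded with GDP instead of GTP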
Runt-CBFb FRET = blocks binding of human RUNX1 Runt domain to CBFb; Q01196+Q13951; inhibition, % at 20 µM; Cerulean-Runt/Venus-CBFb FRET ratio 530/480, 1 h; 220,000 tested, 0.46% active; AID 1496;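 active = inhibition over about 50% at 20 µM in the single-dose screen, limit read from the data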;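 note: 0% = DMSO wells and 100% = excess unlabeled CBFb competitor control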
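Measured by: fluorescence energy transfer, 422 nm excitation, 530/480 nm emission; Assay system: Cerulean-Runt domain; Medium: Tris pH 7.5 buffer with BSA; Measure: loss of energy transfer signal; Controls: 5 µM unlabeled CBFb as full-inhibition high control; Incubation: protein complex preformed 1 h, compound exposure 1 h, room temperature, dark.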
TNF death inh = TNF-alpha cell death inhibition in Jurkat FADD-/- cells; Jurkat FADD-/- TNF necroptosis rescue, ATP luminescence, 24 h; 0 = TNF only, 100 = no-TNF cells; activation (protection from cell death), % at 10 µM; 220,000 tested, 0.068% active;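 active = activation, meaning protection from cell death, of at least 50% relative to plate controls; inactive = activation below 50%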;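 note: necroptosis triggered by 40 ng/mL TNF-alpha added together with compound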
Hck-Nef confirm = confirmation of Hck-Nef kinase inhibitors. shares compounds with Hck-Nef inh. Recombinant Hck-YEEI:Nef, Z-Lyte FRET kinase assay. calls only at 10 µM. 1,300 tested, 28% active. AID 463188;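 active = average inhibition of at least 50%, with Z-scores no higher than 3 in both the phospho-tyrosine peptide and fluorescence counterscreens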
Numbers without * were called inactive; i = inactive; ? = inconclusive; . = no result shown; + = active, no number.

SMILES	Runt-SMMHC FRET	zVAD death inh	Hck-Nef inh	RanGTP-Impb inh	Runt-CBFb FRET	TNF death inh	Hck-Nef confirm
COCCNC(=O)c1cc2c(=O)n3cccc(C)c3nc2n(Cc2ccncc2)c1=N	40	-1	151*	192*	12	0	.
C=CCNC(=O)CSc1n[nH]c(-c2cc(Cl)ccc2OC)n1	2	4	24	6	0	1	.
Cc1nn(C)c(N)c1[N+](=O)[O-]	-8	1	9	-3	0	2	.
Cc1ccc(Nc2cc(C)nc3c(C)cccc23)cc1	.	.	.	1	.	.	.
c1ccc(-c2nccc(-c3ccc(-n4cnc5ccccc54)cc3)n2)cc1	-4	0	102*	-6	-3	1	i
Cc1ccc(-n2c(SCC(=O)NCc3ccco3)nc3sc(C)c(C)c3c2=O)cc1	-3	.	17	1	42	4	.
COc1c(O)c(=O)n2c3ccccc3c3ccnc1c32	.	.	.	-5	.	.	.
CC(=O)Nc1ncnc2c1c(-c1ccc(Cl)cc1)nn2C(C)(C)C	3	67	+	4	1	2	+
COc1ccccc1C(=O)Nc1ccc(-c2nnn(CC(=O)NCc3ccco3)n2)cc1	-3	68	51*	2	0	-5	i
C=CCn1c(=N)c(S(=O)(=O)c2ccc(C)c(C)c2)cc2c(=O)n3ccccc3nc21	.	.	.	160*	.	.	.
CCCCN(c1nc2ccccc2nc1Cl)S(=O)(=O)c1ccc(C)cc1	.	.	.	5	.	.	.
CC1=C(C#N)C(=O)NC(=O)/C1=C\c1ccc(-c2ccc(C)cc2[N+](=O)[O-])o1	12	1	100*	0	33	0	+
COC(=O)c1ccc(C(=O)OC)c(NC(=S)N2CCN(C)CC2)c1	21	2	4	32*	12	0	.
Nc1c(C(=O)NCCN2CCOCC2)c2nc3ccccc3nc2n1-c1cccc(F)c1	61*	30	18	78*	71*	-2	.
COc1cc(/C=C/[N+](=O)[O-])ccc1OCc1cccc(C(=O)O)c1	16	-1	62*	1	17	-4	i
COc1ccc(-c2csc(NC(=O)/C(N=Nc3ccccc3)=C(\C)O)n2)cc1	.	0	24	10	.	1	.
COc1cc(/C=C(/C#N)c2ccc(F)cc2)ccc1OCc1ccc(C(=O)O)o1	-2	0	55*	3	-2	1	+
CCOC(=O)N1CCc2c(sc(NC(=O)CCS(=O)(=O)c3ccccc3)c2C(N)=O)C1	.	.	.	-3	.	.	.
Cc1ccccc1C(=O)NNc1ccc(-c2csnn2)cc1	-5	1	10	1	1	2	.
COCCn1c(=N)c(S(=O)(=O)c2ccc(F)cc2)cc2c(=O)n3cccc(C)c3nc21	.	.	.	-3	.	.	.
COc1cc(/C=C2/C(C)=C(C#N)c3nc(N)c(C#N)c(C)c32)ccc1OCC(=O)O	-12	38	28	-4	3	-1	.
COc1ccc(C(=O)NC2CCc3ccccc32)cc1OC1CCN(C(C)=O)CC1 (stereo unspecified)	.	.	.	3	.	.	.
O=S(=O)(CCN1CCSCC1)c1ccccc1	1	1	1	3	0	4	.
CCN1C(=O)[C@H]2[C@@H](c3ccc(-c4ccc(OC)cc4)cc3)N[C@@](C)(C(=O)OC)[C@H]2C1=O	.	.	.	0	.	.	.
NCCCCCC(=O)N/N=C/c1coc2ccccc2c1=O	0	-1	84*	?	1	0	+
Cc1ccc(S(=O)(=O)c2cc3c(=O)n4cccc(C)c4nc3n(Cc3ccco3)c2=N)cc1C	65*	.	.	.	48	.	.
Cc1ccc2[nH]c(C(F)(F)F)cc(=O)c2c1	-1	1	-2	5	0	0	.

Screens as filed in PubChem BioAssay.
